# In paper PMC9532374 (Cancer research, 2022):
# Key:
# PAD = PAD (Mus musculus, UniProt Q9Z183); experiment: PAD activity assay in BM neutrophils of tumor-bearing mice; type: cell-based; conditions: BM Ly6G+ cells pretreated for 2h with GSK484
# In short: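 Bone marrow Ly6G+ cells (MACS) from tumor-free or tumor-bearing mice were pretreated for 2 h with inhibitor. Cells were lysed at 1×10^8 cells/mL and lysates incubated with 10 mM BAEE for 30 min at 37°C. Colour reagent (acids, ammonium iron sulfate, DAMO, thiosemicarbazide) was added, samples heated at 95–100°C for 15 min, and absorbance read at 540 nm.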
# Mouse HPC = experiment: HPC differentiation in vitro with GM-CSF with or without LLC TES; type: cell-based; conditions: 10 μM; presence or absence of TES; 5 days of culture
# In short: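 Bone marrow HPC from WT or PAD4 KO mice were lineage-depleted and differentiated in RPMI with GM-CSF (20 ng/mL), with or without 25% LLC explant supernatant and with or without 10 μM test compound, for 5 days. Proportion and absolute number of Ly6G+ cells were determined by flow cytometry in Aqua-negative cells.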
# Ly6G+ cells = experiment: Suppression assay with Ly6G+ cells generated from HPC in the presence of TES; type: cell-based, mouse
# mouse neutrophils = experiment: Viability / toxicity in mouse neutrophils; type: cell-based
# BM neutrophils = experiment: Transwell chemotaxis of mouse neutrophils toward CXCL1; type: cell-based
# In short: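 Bone marrow Ly6G+ neutrophils were MACS-isolated (>95% pure) and pre-incubated with 10 μM test compound for 2 h. They were placed in a 3 μm Transwell, 0.1 × 10^6 cells on top, with CXCL1 in Advanced RPMI below. After 1 h at 37°C, migrated cells were counted. Spontaneously migrating cells were subtracted.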
# CXCR2 [1] = experiment: CXCR2 surface expression on neutrophils differentiated in vitro from HPC; type: cell-based, mouse; conditions: 10 μM
# In short: (§1)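 Bone marrow hematopoietic progenitors were lineage-depleted and cultured in RPMI with GM-CSF (20 ng/mL), with or without 25% LLC tumor explant supernatant and with or without 10 μM test compound. The supernatant came from ~1.5 cm tumors, minced, incubated overnight at 37°C and 0.22 μm filtered. Surface CXCR2/CXCR4 was measured by flow cytometry.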
# CXCR4 [2] = experiment: CXCR4 surface expression on neutrophils differentiated in vitro from HPC; type: cell-based, mouse; conditions: 10 μM
# In short: as §1
# CXCR2 [3] = experiment: CXCR2 expression in human PB neutrophils; type: cell-based
# In short: (§2)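 Peripheral blood neutrophils came from healthy donors or cancer patients. They were collected at the Histopaque 1.077/1.119 interphase after double-density gradient centrifugation, followed by RBC lysis, with CD15 staining to confirm purity. Cells were exposed to 10 μM test compound for 1–4 h. Receptor mRNA was measured by SYBR Green qPCR normalized to β-actin, and surface level by flow cytometry.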
# CXCR4 [4] = experiment: CXCR4 expression in human PB neutrophils; type: cell-based
# In short: as §2
# human neutrophils [5] = experiment: Viability of human neutrophils; type: cell-based; conditions: four-hour treatment, 10 μM
# human neutrophils [6] = experiment: Chemotaxis of human neutrophils toward IL-8; type: cell-based; conditions: 10 μM for 4h
# In short: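 Human neutrophils were treated with 10 μM test compound for 4 h. They were then placed in a 3 μm pore Transwell, 0.1 × 10^6 cells in Advanced RPMI in the insert, with chemoattractant in medium below. After 1 h at 37°C and 5% CO2, migrated cells in the bottom well were counted.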
# T cells = experiment: T cell proliferation, human PB MNC stimulated with CD3/CD28 Dynabeads; type: cell-based; conditions: 10 μM pre-treatment 2h; healthy donors or cancer patients; 72h
# In short: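 Peripheral blood mononuclear cells (Ficoll-Paque; healthy donors or multiple myeloma patients) were labeled with CellTrace Far Red. Cells were pre-treated for 2 h with 10 μM test compound or DMSO vehicle and stimulated with CD3/CD28 Dynabeads for 72 h. Dye dilution was read by flow cytometry in gated CD4+ and CD8+ T cells.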
# CD4+ T cells = experiment: IFN-γ production by human T cells; type: cell-based; conditions: 10 μM pre-treatment; 5h stimulation
# In short: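 Peripheral blood mononuclear cells from healthy donors or multiple myeloma patients were Ficoll-Paque isolated. Cells were pre-treated with 10 μM test compound or DMSO vehicle, then stimulated for 5 h with a cell stimulation cocktail with or without protein transport inhibitors. IFN-γ and IL-2 were measured by flow cytometry in gated CD4+ and CD8+ T cells.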
# histone H3 = experiment: PMA-induced citrullination of histone H3 in mouse neutrophils; type: cell-based; conditions: in vitro
# [7] = Pharmacokinetic study in mice, oral; type: in vivo, Balb/c male mice; conditions: 10 mg/kg via oral gavage
# In short: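 Male Balb/c mice (6–8 weeks, 22–25 g) received 10 mg/kg test compound by oral gavage, as a suspension in Tween-80 and 0.5% methyl cellulose. Sparse blood sampling (~100 μL; three mice per point) was done at 0.25–24 h into K2EDTA tubes. Plasma was separated by centrifugation at 10,000 rpm for 5 min at 4°C.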
# LL2 = experiment: Viability of LL2 tumor cell line in vitro; type: cell-based, mouse
# B16F10 = experiment: Viability of B16F10 tumor cell line in vitro; type: cell-based, mouse
# CXCR2 [8] = experiment: CXCR2 expression on neutrophils treated with JBI-589 in vitro; type: cell-based
# LL2 tumors = experiment: LL2 tumor model in mice; type: in vivo, mouse
# B16F10 tumors = experiment: B16F10 tumor model in mice; type: in vivo, mouse; conditions: B16F10-bearing mice; 50 mg/kg b.i.d., daily, oral gavage
# In short: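 Male and female mice, 6–8 weeks old, were given 0.3× 10^6 B16F10 cells s.c. into the right flank. Cells were grown in DMEM with 10% FBS and were Mycoplasma-negative. Test compound was given by oral gavage. Read-out was the kinetics of primary tumor growth.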
# CXCR2 [9] = experiment: CXCR2 surface expression on Ly6G+ cells from treated LL2-bearing mice; type: in vivo, mouse; conditions: JBI-589 treated LL2-bearing mice
# In short: (§3)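 LL2 cells (0.3× 10^6) were injected s.c. into the right flank. Mice received test compound at 50 mg/kg b.i.d. daily by oral gavage. Cells were Fc-blocked for 10 min, then antibody-stained for 20 min on ice with Live/Dead Aqua. Surface receptor was measured by flow cytometry on CD45+CD11b+Ly6G+ cells.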
# CXCR4 [10] = experiment: CXCR4 surface expression on Ly6G+ cells from treated LL2-bearing mice; type: in vivo, mouse; conditions: JBI-589 treated LL2-bearing mice
# In short: as §3
# [11] = system: BM and spleen neutrophils; type: in vivo, mouse; conditions: neutrophils from JBI-589-treated LL2-bearing mice re-stimulated in vitro with LL2 cell supernatant
# M-MDSC, TAMs = experiment: Gene expression in spleen M-MDSC or TAMs treated in vitro; type: cell-based, mouse; conditions: in vitro treatment of spleen M-MDSC or TAMs from LL2-bearing mice
# M-MDSC, TAM, PMN-MDSC = experiment: Suppression assay with myeloid cells isolated from treated mice; type: in vivo, mouse; conditions: cells from JBI-589-treated mice
# [12] = 10 μM for 4h, healthy donors and cancer patients, flow cytometry
# PAD, sequence (Q9Z183 whole entry): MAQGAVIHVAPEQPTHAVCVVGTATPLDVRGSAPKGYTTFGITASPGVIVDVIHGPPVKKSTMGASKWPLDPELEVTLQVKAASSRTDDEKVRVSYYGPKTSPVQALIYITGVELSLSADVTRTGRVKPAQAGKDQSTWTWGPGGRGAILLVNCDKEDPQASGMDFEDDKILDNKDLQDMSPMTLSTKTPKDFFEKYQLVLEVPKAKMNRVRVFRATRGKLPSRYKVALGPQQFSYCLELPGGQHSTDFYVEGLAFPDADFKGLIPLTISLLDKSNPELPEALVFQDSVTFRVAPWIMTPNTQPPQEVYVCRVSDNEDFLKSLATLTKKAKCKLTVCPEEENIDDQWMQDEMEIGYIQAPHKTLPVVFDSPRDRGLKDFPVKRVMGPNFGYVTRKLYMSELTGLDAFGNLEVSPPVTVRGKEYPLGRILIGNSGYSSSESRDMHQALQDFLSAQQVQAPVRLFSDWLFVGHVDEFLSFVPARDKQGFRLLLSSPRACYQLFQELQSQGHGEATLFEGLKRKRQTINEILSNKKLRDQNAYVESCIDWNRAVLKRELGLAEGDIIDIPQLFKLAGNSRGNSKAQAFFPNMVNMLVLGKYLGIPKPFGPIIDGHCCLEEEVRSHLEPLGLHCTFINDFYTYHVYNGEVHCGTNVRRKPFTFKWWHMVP
compound,measurement,setting,value
COc1cc(C(=O)N2CC[C@@H](O)[C@@H](N)C2)cc2nc(-c3cc4ccccc4n3CC3CC3)n(C)c12 [GSK484],tumor-induced up-regulation of PAD activity in PMN,PAD,completely abrogated
same,HPC differentiation (proportion and absolute number of Ly6G+ cells),Mouse HPC,had no effect
same,immune suppressive activity of Ly6G+ cells generated in the presence of TES,Ly6G+ cells; inhibitor present during HPC differentiation,did not abrogate
same,viability of neutrophils,mouse neutrophils; mouse neutrophils,did not affect
same,CXCL1-induced chemotaxis of neutrophils,BM neutrophils; BM neutrophils pre-incubated with 10 μM for 2h,reduced
same,up-regulation of CXCR2 in the presence of TES,CXCR2 [1]; with LLC TES,abrogated up-regulation of CXCR2
same,baseline CXCR2 expression,CXCR2 [1]; without TES,reduced baseline CXCR2 expression
same,CXCR4 expression in the presence of TES,CXCR4 [2]; with LLC TES,reduced its expression in the presence of TES
same,CXCR4 expression in control,CXCR4 [2]; without TES,slightly decreased
same,CXCR2 receptor expression in neutrophils,CXCR2 [3]; [12],dramatically reduced
same,CXCR2 receptor (surface) level,"CXCR2 [3]; 4h after treatment, 10 μM, HD neutrophils, time course",significant downregulation
same,surface level of CXCR2 protein,"CXCR2 [3]; one-hour treatment, 10 μM, HD neutrophils",not affecting
same,CXCR2 gene expression,"CXCR2 [3]; one-hour treatment, 10 μM, HD neutrophils, qPCR",significantly downregulated
same,gene or protein expression of CXCR4,"CXCR4 [4]; 10 μM for 1–4h, HD neutrophils",did not affect
same,neutrophil CXCR4 receptor expression,CXCR4 [4]; [12],did not affect expression
same,viability of neutrophils,human neutrophils [5],did not affect viability
same,chemotaxis of neutrophils toward IL-8,human neutrophils [6],decreased chemotaxis
same,T cell proliferation,T cells,slightly decreased
same,IFN-γ production by CD4+ T cells,CD4+ T cells,reduced IFN-γ production
"Cc1c(-c2cc3ccccc3n2Cc2ccc(F)cc2)nc2cc(C(=O)N3CCC[C@@H](N)C3)ccn12 [JBI-589, (R)-(3-aminopiperidin-1-yl)(2-(1-(4-fluorobenzyl)-1H-indol-2-yl)-3-methylimidazo[1,2-a]pyridin-7-yl)methanone]",suppressive activity of Ly6G+ cells generated in vitro from HPC in the presence of TES,Ly6G+ cells; JBI-589,no effect
same,toxicity in mouse neutrophils,"mouse neutrophils; in vitro, JBI-589",without noticeable toxicity
same,CXCL1-induced migration of neutrophils,"BM neutrophils; in vitro, JBI-589",reduced
same,PMA-induced citrullination of histone H3,histone H3,inhibited PMA-induced citrullination of histone H3 in mouse neutrophils in a dose-dependent manner
same,oral bioavailability,[7],excellent oral bioavailability
same,viability of LL2 tumor cell line,LL2,No effect
same,viability of B16F10 tumor cell line,B16F10,No effect
same,CXCR2 expression on neutrophil,CXCR2 [8],significantly downregulated
same,infiltration of tumor tissues with activated CD8+ and CD4+ T cells,LL2 tumors; LL2-bearing mice,increased infiltration
same,"frequency of LSK, GMP, CMP and MEP and their proliferation in spleens","LL2 tumors; LL2-bearing mice, treated vs control",No differences
same,primary tumor growth,"LL2 tumors; LL2-bearing mice, 50 mg/kg, twice a day, daily, oral gavage",markedly reduced
same,lung metastatic lesions,"LL2 tumors; LL2-bearing mice, IVIS",almost undetectable
same,inhibition of primary tumor growth by ICB on addition of JBI-589,"LL2 tumors; LL2-bearing mice, JBI-589 50 mg/kg b.i.d. plus anti-CTLA-4 and anti-PD-1 antibodies",significantly enhanced
same,presence of tumor-associated neutrophils,"LL2 tumors; LL2-bearing mice, flow cytometry",significant decrease
same,cellularity of the BM,"LL2 tumors; mouse, in vivo",did not affect
same,primary tumor growth,B16F10 tumors,markedly reduced
same,CXCR2 receptor expression in Ly6G+ cells,CXCR2 [9],significant down-regulation
same,CXCR4 receptor expression in Ly6G+ cells,CXCR4 [10],but not CXCR4
same,NET formation by BM and spleen neutrophils,[11],unable to produce NETs
same,expression of genes encoding soluble factors involved in pro-tumorigenic effect,"M-MDSC, TAMs",did not affect
same,"suppressive activity of M-MDSC, TAM and PMN-MDSC","M-MDSC, TAM, PMN-MDSC",did not affect suppressive activity
